Source: ChEMBL document CHEMBL2157975 (Bioorg Med Chem Lett, 2012)

Legend:
[1] = Metabolic stability in plasma; assay type: ADME, cell-free
[2] = target: T1, Type-1 angiotensin II receptor (Homo sapiens, UniProt P30556); experiment: Inhibition of AT1 receptor
T1 sequence (P30556 whole entry): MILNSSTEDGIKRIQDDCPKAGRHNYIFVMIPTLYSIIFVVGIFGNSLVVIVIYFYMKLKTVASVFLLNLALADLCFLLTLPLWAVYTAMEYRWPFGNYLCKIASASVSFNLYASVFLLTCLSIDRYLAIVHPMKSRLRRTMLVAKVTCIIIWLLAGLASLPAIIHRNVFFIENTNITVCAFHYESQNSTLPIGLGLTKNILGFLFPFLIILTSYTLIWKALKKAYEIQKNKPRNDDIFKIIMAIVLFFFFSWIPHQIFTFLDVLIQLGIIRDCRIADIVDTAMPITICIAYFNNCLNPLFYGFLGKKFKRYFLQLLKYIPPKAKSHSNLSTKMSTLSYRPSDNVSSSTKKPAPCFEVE

[3] = Binding affinity to benzodiazepinone receptor at 10 uM
[4] = Metabolic stability in human hepatic microsomes assessed as compound remaining at 60 mins; assay type: ADME; settings: liver microsomes, read-out: Stability
Procedure, shortened: (§1)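 Test compound incubated with liver microsomes, human or mouse according to the line (the text also calls these liver homogenates). Read-out was the percentage of parent compound remaining after 60 min.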

Hepatocyte = experiment: Cytotoxicity against human hepatocytes; assay type: cell-based
[5] = target: Kappa-type opioid receptor (Homo sapiens) (UniProt P41145); experiment: Binding affinity to kappa-opioid receptor at 10 uM
[6] = Metabolic stability in mouse hepatic microsomes assessed as compound remaining at 60 mins; assay type: ADME; settings: liver microsomes, read-out: Stability; procedure, shortened: as §1
[7] = target: T2, Apelin receptor (Homo sapiens) (UniProt P35414); experiment: Antagonist activity at APJ receptor assessed as inhibition of apelin13-induced cAMP accumulation; assay type: functional
T2 sequence (whole entry): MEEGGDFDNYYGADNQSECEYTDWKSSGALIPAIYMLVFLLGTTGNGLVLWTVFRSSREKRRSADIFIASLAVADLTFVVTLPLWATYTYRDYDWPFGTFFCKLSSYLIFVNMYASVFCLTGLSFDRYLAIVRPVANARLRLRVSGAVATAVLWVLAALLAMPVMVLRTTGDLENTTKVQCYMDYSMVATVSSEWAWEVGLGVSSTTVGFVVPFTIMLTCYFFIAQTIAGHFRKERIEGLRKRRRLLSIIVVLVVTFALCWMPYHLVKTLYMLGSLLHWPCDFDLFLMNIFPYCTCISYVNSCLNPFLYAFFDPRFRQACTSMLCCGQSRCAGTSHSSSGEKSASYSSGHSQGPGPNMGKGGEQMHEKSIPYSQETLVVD

Plasma = experiment: Plasma protein binding in mouse; assay type: ADME, cell-free

Sequence of Kappa-type opioid receptor (Homo sapiens) (P41145 whole entry): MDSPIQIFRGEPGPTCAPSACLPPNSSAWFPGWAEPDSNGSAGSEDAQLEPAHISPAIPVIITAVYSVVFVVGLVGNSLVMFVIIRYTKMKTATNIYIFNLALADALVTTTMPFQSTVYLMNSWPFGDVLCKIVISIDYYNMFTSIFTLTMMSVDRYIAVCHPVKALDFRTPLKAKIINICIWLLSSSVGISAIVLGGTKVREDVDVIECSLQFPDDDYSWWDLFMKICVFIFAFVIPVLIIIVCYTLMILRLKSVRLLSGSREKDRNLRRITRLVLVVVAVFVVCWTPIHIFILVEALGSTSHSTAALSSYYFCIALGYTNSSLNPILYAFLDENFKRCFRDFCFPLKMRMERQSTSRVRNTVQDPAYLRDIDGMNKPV

**Q.** For `O=C(Oc1coc(CSc2ncccn2)cc1=O)c1ccc([N+](=O)[O-])cc1`, which Stability [1] is on record?
**A.** 42.2%

**Q.** What about the IC50 [2] of the same compound?
**A.** > 79 µM

**Q.** And the Activity [3]?
**A.** < 70%

**Q.** What about the remaining at 1 h [4] of the same compound?
**A.** 4.2%

**Q.** What about the Activity (Hepatocyte) of the same compound?
**A.** > 50 µM

**Q.** What about the Activity [5] of the same compound?
**A.** < 50%

**Q.** What about the remaining at 1 h [6] of the same compound?
**A.** 4.9%

**Q.** And the inhibition [7]?
**A.** Dose-dependent effect

**Q.** What about the PPB (Plasma) of the same compound?
**A.** 99.1%
